Values after ≈ are worked out from the molar mass of the structure shown.
How the values were obtained:
[1] = system: Escherichia coli; test: Bactericidal activity against Escherichia coli CIP54.8T incubated for 30 mins under dark conditions; assay type: organism-based; settings: 0.5 h
Procedure, shortened: (§1)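 Minimal bactericidal concentration (MBC) was determined in tryptic soy medium with log-phase bacteria at 37 °C. Plates were either kept in the dark or given 20 h of white light at 4.83 mW/cm². MBC was taken as the concentration killing 99.99% of bacteria, i.e. a 4-log reduction versus the untreated control.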

[2] = system: Pseudomonas aeruginosa; test: Photobactericidal activity against Pseudomonas aeruginosa CIP76110 irradiated with white light at 4.83 mW/cm2 for 20 hrs; assay type: functional; settings: CIP76110, light or radiation study; procedure, shortened: as §1
[3] = system: Pseudomonas aeruginosa; test: Bactericidal activity against Pseudomonas aeruginosa CIP76110 incubated for 30 mins under dark conditions; assay type: organism-based; settings: 0.5 h; procedure, shortened: as §1
[4] = system: Staphylococcus aureus; test: Bactericidal activity against Staphylococcus aureus CIP76.25 incubated for 30 mins under dark conditions; assay type: ADME, organism-based; settings: 0.5 h
Procedure, shortened: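 S. aureus exposed to compound in PBS 1X for 30 min at 37 °C, then washed three times with PBS. The light arm was white LED irradiation at 4.83 mW/cm² (7 J/cm² = 24 min) at 37 °C. Survival was expressed as % of initial bacterial density.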

[5] = system: Escherichia coli; test: Photobactericidal activity against Escherichia coli CIP54.8T irradiated with white light at 4.83 mW/cm2 for 20 hrs; assay type: functional; settings: light or radiation study; procedure, shortened: as §1
[6] = system: Staphylococcus aureus; test: Photobactericidal activity against Staphylococcus aureus CIP76.25 irradiated with white light at 4.83 mW/cm2 for 20 hrs; assay type: functional; settings: CIP76.25, light or radiation study; procedure, shortened: as §1

Compound | MBC [1] [µM] | MBC [2] [µM] | MBC [3] [µM] | MBC [4] [µM] | MBC [5] [µM] | MBC [6] [µM]
CCCCCCCC(=O)N[C@@H](CS)C(=O)N[C@H](C(=O)N[C@@H](CCN)C(=O)N[C@H]1CCNC(=O)[C@H]([C@@H](C)O)NC(=O)[C@H](CCN)NC(=O)[C@H](CCN)NC(=O)[C@H](CC(C)C)NC(=O)[C@@H](Cc2ccccc2)NC(=O)[C@H](CCN)NC1=O)[C@@H](C)O | 5 (≈ 5.96 µg/mL) | 10 (≈ 11.9 µg/mL) | 10 (≈ 11.9 µg/mL) | > 50 | 5 (≈ 5.96 µg/mL) | > 50
C[n+]1ccc(-c2c3nc(c(-c4cc[n+](C)cc4)c4ccc([nH]4)c(-c4cc[n+](C)cc4)c4nc(c(-c5cc[n+](C)cc5)c5ccc2[nH]5)C=C4)C=C3)cc1 | – | 20 | – | – | 18 | 5
